Measured values: ChEMBL document CHEMBL5579886, “Selective Degradation of MLK3 by a Novel CEP1347-VHL-02 PROTAC Compound Limits the Oncogenic Potential of TNBC” (J Med Chem, 2024)
Activity calls are given as the source filed them. The calls are words filed in the database; no cut-off is given here.

Assays:
[1] = molecular target: T1, von Hippel-Lindau disease tumor suppressor/Mitogen-activated protein kinase kinase kinase 11 (Homo sapiens, UniProt Q16584+P40337); test: PROTAC activity at VHL/DOX-inducible MLK3 (unknown origin) overexpressed in human HCC1806 cells assessed as protein degradation at 0.25 uM incubated for 24 hrs by immunoblot analysis; format: cell-based
T1 sequence (P40337 whole entry, looked up): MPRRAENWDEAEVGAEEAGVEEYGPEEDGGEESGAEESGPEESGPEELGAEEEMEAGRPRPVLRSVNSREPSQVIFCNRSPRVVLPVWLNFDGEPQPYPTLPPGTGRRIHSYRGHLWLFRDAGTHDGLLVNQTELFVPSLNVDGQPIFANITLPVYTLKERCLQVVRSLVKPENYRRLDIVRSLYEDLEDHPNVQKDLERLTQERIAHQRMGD
T1 sequence (Q16584 whole entry, looked up): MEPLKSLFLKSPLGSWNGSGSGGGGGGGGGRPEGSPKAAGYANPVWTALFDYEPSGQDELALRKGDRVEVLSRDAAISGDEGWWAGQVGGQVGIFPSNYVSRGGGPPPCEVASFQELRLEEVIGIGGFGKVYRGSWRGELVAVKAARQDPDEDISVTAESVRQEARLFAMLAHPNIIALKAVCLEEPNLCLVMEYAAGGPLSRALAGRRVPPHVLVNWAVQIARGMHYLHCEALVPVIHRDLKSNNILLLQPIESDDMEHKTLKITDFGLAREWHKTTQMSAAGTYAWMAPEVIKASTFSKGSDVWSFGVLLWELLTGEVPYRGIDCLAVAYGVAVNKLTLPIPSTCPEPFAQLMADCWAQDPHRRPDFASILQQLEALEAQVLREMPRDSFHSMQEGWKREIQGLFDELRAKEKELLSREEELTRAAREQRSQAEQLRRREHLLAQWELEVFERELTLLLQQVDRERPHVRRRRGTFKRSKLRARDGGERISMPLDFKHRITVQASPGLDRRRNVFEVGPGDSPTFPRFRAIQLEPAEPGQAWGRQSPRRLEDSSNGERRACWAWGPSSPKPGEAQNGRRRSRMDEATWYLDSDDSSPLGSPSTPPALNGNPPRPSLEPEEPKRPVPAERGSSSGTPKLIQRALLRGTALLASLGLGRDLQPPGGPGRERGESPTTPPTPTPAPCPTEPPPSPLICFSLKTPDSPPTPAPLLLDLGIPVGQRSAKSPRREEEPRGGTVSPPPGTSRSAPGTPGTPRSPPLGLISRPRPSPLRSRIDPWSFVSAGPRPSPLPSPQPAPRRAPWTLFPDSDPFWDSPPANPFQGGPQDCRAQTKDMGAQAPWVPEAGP

[2] = molecular target: T1, von Hippel-Lindau disease tumor suppressor/Mitogen-activated protein kinase kinase kinase 11; test: PROTAC activity at VHL/DOX-inducible MLK3 (unknown origin) overexpressed in carfilzomib-treated human HCC1806 cells assessed as protein degradation at 0.25 to 1 uM measured after 7 hrs by immunoblot analysis; format: cell-based; conditions: dose 0.25-1 µM
Procedure, shortened: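 HCC1806 cells with DOX-inducible MLK3 were induced with 1 μg/mL DOX for 24 h. They were pretreated with 1 μM carfilzomib (proteasome inhibitor) for 1 h, then with PROTAC at 0.25–1 μM for 7 h, with DMSO as control. MLK3 was assessed by ECL immunoblot.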

[3] = molecular target: von Hippel-Lindau disease tumor suppressor/Mitogen-activated protein kinase kinase kinase 9 (Homo sapiens) (UniProt P80192+P40337); test: PROTAC activity at VHL/DOX-inducible MLK1 (unknown origin) overexpressed in human A-375 cells assessed as protein degradation at 0.1 to 5 uM incubated for 24 hrs by immunoblot analysis; format: cell-based; conditions: dose 0.1-5 µM
von Hippel-Lindau disease tumor suppressor/Mitogen-activated protein kinase kinase kinase 9 (Homo sapiens), sequence (P40337 whole entry, looked up): as the sequence (P40337 whole entry, looked up) above
von Hippel-Lindau disease tumor suppressor/Mitogen-activated protein kinase kinase kinase 9 (Homo sapiens), sequence (P80192 whole entry, looked up): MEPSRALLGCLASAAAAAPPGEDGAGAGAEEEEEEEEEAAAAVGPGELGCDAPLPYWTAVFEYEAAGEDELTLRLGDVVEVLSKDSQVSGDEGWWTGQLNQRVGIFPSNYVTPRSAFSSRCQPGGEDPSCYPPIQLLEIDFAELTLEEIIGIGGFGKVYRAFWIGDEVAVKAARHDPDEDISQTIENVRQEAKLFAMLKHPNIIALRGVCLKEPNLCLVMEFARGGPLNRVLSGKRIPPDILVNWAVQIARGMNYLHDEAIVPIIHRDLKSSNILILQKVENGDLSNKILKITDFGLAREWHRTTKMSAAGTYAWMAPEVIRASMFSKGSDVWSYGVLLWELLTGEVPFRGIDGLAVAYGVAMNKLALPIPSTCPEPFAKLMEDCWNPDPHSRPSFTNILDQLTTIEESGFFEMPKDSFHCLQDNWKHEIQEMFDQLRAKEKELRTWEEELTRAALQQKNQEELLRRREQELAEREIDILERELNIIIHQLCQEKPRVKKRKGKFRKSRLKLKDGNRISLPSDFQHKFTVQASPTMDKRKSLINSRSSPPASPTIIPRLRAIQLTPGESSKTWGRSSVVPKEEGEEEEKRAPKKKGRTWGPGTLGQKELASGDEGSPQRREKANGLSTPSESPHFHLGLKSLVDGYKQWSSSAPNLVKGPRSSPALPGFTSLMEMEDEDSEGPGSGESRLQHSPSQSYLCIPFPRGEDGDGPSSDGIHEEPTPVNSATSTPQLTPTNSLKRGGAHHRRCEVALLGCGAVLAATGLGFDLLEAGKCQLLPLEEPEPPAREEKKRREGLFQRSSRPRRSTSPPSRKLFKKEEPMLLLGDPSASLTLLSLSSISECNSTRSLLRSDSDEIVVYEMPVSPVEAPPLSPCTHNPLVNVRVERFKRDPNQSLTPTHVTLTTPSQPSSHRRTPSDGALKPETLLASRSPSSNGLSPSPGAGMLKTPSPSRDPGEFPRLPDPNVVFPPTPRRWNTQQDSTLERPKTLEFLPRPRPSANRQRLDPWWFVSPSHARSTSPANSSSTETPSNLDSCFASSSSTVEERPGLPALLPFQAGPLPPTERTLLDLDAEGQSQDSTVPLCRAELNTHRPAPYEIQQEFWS
Procedure, shortened: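 A375 cells carried lentiviral DOX-inducible MLK1, MLK2 or MLK4 and were grown in RPMI-1640 with 10% FBS. Cells were seeded at 100 000/well and induced with 1 μg/mL DOX. After 24 h they were treated at 0.1–5 μM for 24 h, with DMSO as control. Levels were read by ECL immunoblot of RIPA lysates, with GAPDH or β-actin loading control.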

[4] = molecular target: T1, von Hippel-Lindau disease tumor suppressor/Mitogen-activated protein kinase kinase kinase 11; test: PROTAC activity at VHL/MLK3 in human MCF7 cells assessed as protein degradation measured after 4 to 48 hrs by Western blot analysis; format: cell-based; conditions: dose 1.0 µM, time 4-48 hrs
Procedure, shortened: (§1)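 MCF-7 and MDA-MB-468 cells were seeded at 100 000/well and treated with 1 μM PROTAC for 4–48 h, with DMSO as control. MLK3 was quantified by immunoblot as percent remaining, and t1/2 of degradation was derived from the time course.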

[5] = molecular target: T1, von Hippel-Lindau disease tumor suppressor/Mitogen-activated protein kinase kinase kinase 11; test: PROTAC activity at VHL/MLK3 in human MDA-MB-468 cells assessed as protein degradation measured after 4 to 48 hrs by Western blot analysis; format: cell-based; conditions: dose 1.0 µM, time 4-48 hrs; procedure, shortened: as §1
[6] = molecular target: T1, von Hippel-Lindau disease tumor suppressor/Mitogen-activated protein kinase kinase kinase 11; test: PROTAC activity at VHL/MLK3 in human MCF7 cells assessed as protein degradation at 1 uM by Western blot analysis; format: cell-based; conditions: time 4-48 hrs, TDE = time-dependent effect
[7] = molecular target: T1, von Hippel-Lindau disease tumor suppressor/Mitogen-activated protein kinase kinase kinase 11; test: PROTAC activity at VHL/MLK3 in human MCF7 cells assessed as half life of protein degradation at 1 uM by Western blot analysis; format: cell-based
Procedure, shortened: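 Endogenous MLK3: cells seeded at 100 000/well, treated next day with 1 μM PROTAC for 4–48 h, DMSO control; immunoblot with GAPDH or β-actin loading control. Remaining MLK3 quantified over time and t1/2 derived.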

[8] = tested on: MDA-MB-468; test: Effect on MLK3 mRNA level in human MDA-MB-468 cells at 1 uM measured after 24 hrs by RT-qPCR analysis; format: functional, cell-based
Procedure, shortened: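 Total RNA extracted from MCF-7 and MDA-MB-468 cells 24 h after PROTAC treatment, purity and concentration checked spectrophotometrically, reverse transcribed to cDNA and MLK3 transcript quantified by RT-qPCR.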

[9] = molecular target: T2, von Hippel-Lindau disease tumor suppressor/Mitogen-activated protein kinase kinase kinase 10 (Homo sapiens) (UniProt Q02779+P40337); test: PROTAC activity at VHL/MLK2 in human MDA-MB-468 cells assessed as protein degradation at 1 uM incubated for 24 hrs by immunoblot analysis; format: cell-based
T2 sequence (P40337 whole entry, looked up): as the sequence (P40337 whole entry, looked up) above
T2 sequence (Q02779 whole entry, looked up): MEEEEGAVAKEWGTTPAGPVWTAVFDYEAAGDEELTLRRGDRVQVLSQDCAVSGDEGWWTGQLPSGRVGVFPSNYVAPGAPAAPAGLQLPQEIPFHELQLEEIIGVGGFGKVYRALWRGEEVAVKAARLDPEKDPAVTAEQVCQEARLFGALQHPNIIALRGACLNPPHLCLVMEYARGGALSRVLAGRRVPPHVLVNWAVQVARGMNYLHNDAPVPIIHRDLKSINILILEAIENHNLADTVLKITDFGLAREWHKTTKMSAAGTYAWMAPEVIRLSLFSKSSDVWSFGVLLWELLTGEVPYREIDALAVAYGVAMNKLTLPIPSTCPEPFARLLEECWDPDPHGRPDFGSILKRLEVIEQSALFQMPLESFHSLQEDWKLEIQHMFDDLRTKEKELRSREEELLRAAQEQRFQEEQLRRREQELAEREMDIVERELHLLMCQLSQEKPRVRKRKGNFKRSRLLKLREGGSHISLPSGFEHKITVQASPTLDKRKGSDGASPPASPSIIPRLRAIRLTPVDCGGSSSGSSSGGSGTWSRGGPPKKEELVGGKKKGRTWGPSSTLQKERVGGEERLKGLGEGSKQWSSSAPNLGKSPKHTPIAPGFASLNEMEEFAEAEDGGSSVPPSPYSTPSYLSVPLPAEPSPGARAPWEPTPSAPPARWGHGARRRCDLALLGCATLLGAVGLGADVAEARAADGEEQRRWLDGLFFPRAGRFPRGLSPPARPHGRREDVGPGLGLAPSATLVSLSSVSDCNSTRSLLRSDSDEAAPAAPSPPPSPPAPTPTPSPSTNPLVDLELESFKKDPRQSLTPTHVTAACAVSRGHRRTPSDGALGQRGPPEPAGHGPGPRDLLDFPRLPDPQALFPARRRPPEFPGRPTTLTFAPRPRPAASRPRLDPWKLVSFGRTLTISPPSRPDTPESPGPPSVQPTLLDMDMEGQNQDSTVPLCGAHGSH
Procedure, shortened: (§2)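 Endogenous MLK1, MLK2 or MLK4 levels in MCF-7 and MDA-MB-468 cells. Cells were grown in high-glucose DMEM with 10% FBS, seeded at 100 000 cells/well and treated the next day for 24 h, with DMSO as control. Lysis was in RIPA with protease inhibitor, followed by 10% SDS-PAGE, nitrocellulose transfer and ECL immunoblot with GAPDH or β-actin as loading control.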

[10] = molecular target: T2, von Hippel-Lindau disease tumor suppressor/Mitogen-activated protein kinase kinase kinase 10 (Homo sapiens); test: PROTAC activity at IAP/MLK2 in human MCF7 cells assessed as protein degradation at 1 uM incubated for 24 hrs by immunoblot analysis; format: cell-based; procedure, shortened: as §2
[11] = molecular target: T3, von Hippel-Lindau disease tumor suppressor/Mitogen-activated protein kinase kinase kinase 21 (Homo sapiens) (UniProt P40337+Q5TCX8); test: PROTAC activity at IAP/MLK4 in human MCF7 cells assessed as protein degradation at 1 uM incubated for 24 hrs by immunoblot analysis; format: cell-based; procedure, shortened: as §2
T3 sequence (P40337 whole entry, looked up): as the sequence (P40337 whole entry, looked up) above
T3 sequence (Q5TCX8 whole entry, looked up): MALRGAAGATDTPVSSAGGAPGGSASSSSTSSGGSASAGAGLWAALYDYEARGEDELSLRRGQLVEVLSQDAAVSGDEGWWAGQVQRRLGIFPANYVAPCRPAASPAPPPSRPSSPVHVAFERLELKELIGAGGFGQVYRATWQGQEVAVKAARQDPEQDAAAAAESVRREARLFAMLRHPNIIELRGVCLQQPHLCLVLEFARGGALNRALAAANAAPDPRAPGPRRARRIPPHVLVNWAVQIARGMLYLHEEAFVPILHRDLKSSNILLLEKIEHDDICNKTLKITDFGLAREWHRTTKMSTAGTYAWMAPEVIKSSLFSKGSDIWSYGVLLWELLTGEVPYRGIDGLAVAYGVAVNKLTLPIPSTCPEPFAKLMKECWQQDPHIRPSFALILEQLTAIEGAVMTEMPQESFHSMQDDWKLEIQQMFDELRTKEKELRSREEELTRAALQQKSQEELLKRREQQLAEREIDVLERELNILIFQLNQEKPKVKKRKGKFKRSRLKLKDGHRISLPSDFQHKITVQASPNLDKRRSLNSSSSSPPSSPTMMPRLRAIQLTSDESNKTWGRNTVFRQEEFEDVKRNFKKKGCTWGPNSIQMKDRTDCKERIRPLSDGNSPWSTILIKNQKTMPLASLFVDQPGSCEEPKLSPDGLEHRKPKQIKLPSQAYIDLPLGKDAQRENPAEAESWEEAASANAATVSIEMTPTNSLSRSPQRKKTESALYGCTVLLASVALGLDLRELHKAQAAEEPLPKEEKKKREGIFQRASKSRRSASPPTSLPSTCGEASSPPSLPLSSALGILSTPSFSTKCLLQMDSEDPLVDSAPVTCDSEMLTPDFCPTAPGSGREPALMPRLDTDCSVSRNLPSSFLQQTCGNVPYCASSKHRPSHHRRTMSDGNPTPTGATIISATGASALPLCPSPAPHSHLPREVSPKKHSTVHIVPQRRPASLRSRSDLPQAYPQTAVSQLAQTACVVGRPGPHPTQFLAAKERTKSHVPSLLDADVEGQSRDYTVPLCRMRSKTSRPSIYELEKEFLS

[12] = molecular target: T3, von Hippel-Lindau disease tumor suppressor/Mitogen-activated protein kinase kinase kinase 21 (Homo sapiens); test: PROTAC activity at IAP/MLK4 in human MDA-MB-468 cells assessed as protein degradation at 1 uM incubated for 24 hrs by immunoblot analysis; format: cell-based; procedure, shortened: as §2
[13] = tested on: MDA-MB-468; test: Effect on ERK pathway in human MDA-MB-468 cells at 1 uM measured after 24 hrs by immunoblot analysis; format: functional, cell-based
[14] = tested on: MDA-MB-468; test: Inhibition of colony formation in human MDA-MB-468 cells at 1 uM incubated for 15 days by crystal violet staining based analysis; format: functional, cell-based; conditions: time 15.0 day
Procedure, shortened: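 5000 cells per 6 cm plate in triplicate with 1 μM PROTAC or DMSO, medium changed every 5 days; colonies stained with crystal violet after 14–15 days. Three independent experiments, mean ± SD, unpaired t-test against control.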

[15] = tested on: MDA-MB-468; test: Growth inhibition of human MDA-MB-468 cell spheroids in hydrogel at 1 uM incubated for 10 days; format: functional, cell-based; conditions: time 10.0 day
Procedure, shortened: (§3)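 4000 cells plated on top of hydrogels and grown 10 days with 1 μM PROTAC or DMSO; spheroid formation and size scored.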

[16] = tested on: MDA-MB-468; test: Growth inhibition of human MDA-MB-468 cell spheroids in low-attachment surface at 1 uM incubated for 10 days; format: functional, cell-based; conditions: time 10.0 day
Procedure, shortened: (§4)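 Cells grown 10 days in low-attachment surface plates in medium containing 1 μM PROTAC or DMSO; spheroid growth assessed.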

[17] = tested on: MCF7; test: Growth inhibition of human MCF7 cell spheroids in hydrogel at 1 uM incubated for 10 days; format: functional, cell-based; conditions: time 10.0 day; procedure, shortened: as §3
[18] = tested on: MCF7; test: Growth inhibition of human MCF7 cell spheroids in low-attachment surface at 1 uM incubated for 10 days; format: functional, cell-based; conditions: time 10.0 day; procedure, shortened: as §4
[19] = tested on: MDA-MB-468; test: Induction of cell cycle arrest at G2/M phase in human MDA-MB-468 cells at 1 uM measured after 48 hrs by PI staining based flow cytometry; format: functional
Procedure, shortened: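 Cells seeded at 50 000/well, exposed to 1 μM PROTAC or DMSO for 48 h, trypsinized, fixed in ice-cold methanol and held at –20 °C; next day stained with PI/RNase solution and read by flow cytometry. Two independent experiments.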

[20] = tested on: MCF7; test: Induction of apoptosis in human MCF7 cells at 1 uM measured after 48 hrs by Annexin V-FITC/PI staining based flow cytometry; format: functional, cell-based
Procedure, shortened: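 Cells seeded at 50 000/well, treated 48 h with 1 μM PROTAC or DMSO; cells plus supernatant stained with Alexa Fluor488 Annexin V for 30 min at room temperature in the dark, PI added 5 min before flow cytometry. At least three repeats.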

[21] = molecular target: T1, von Hippel-Lindau disease tumor suppressor/Mitogen-activated protein kinase kinase kinase 11; test: PROTAC activity at VHL/MLK3 in human MDA-MB-468 cells assessed as protein degradation at 1 uM measured after 24 hrs by immunoblot analysis

## CCSCc1ccc2c(c1)c1c3c(c4c5cc(CSCC)ccc5n5c4c1n2[C@H]1C[C@](O)(C(=O)NCCOCCOCCOCC(=O)N[C@H](C(=O)N2C[C@H](O)C[C@H]2C(=O)N[C@@H](C)c2ccc(-c4scnc4C)cc2)C(C)(C)C)[C@]5(C)O1)CNC3=O
[1]
  Activity: Active
[2]
  Activity: inactive
[3]
  Activity: inactive
[4]
  Activity: Dose-Dependent Effect
[5]
  Activity: Dose-Dependent Effect
[6]
  Activity: Tde
[7]
  T1/2: 2.5 h
[8]
  Activity: inactive
[9]
  Activity: inactive
[10]
  Activity: inactive
[11]
  Activity: inactive
[12]
  Activity: inactive
[13]
  Activity: inactive
[14]
  inhibition: Active
[15]
  growth inhibition (GI): Active
[16]
  growth inhibition (GI): Active
[17]
  growth inhibition (GI): inactive
[18]
  growth inhibition (GI): inactive
[19]
  Activity: Active
[20]
  Activity: inactive
[21]
  Activity: Active
